# Experimental data from the array DNA melting data of Ke et al. (doi:10.1101/2024.01.08.574731).
# Tests used:
# [1] = melting temperature; fluorescence melt of hairpins on a sequencing array, two-state fit, raised by 9.35 °C to match UV melts; details: sodium 0.088 M
# In short: (§1)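 Melting temperature and folding enthalpy were derived from bootstrapped two-state fits. The fitted temperatures were raised by 9.35 °C to agree with UV melts, and four replicates were combined by inverse variance. The underlying data were Cy3 fluorescence images of library hairpins, with annealed Cy3 and quencher oligos, on a sequenced MiSeq flow cell in 50 mM Na-HEPES pH 8.0, 25 mM NaCl, taken in 2.5 °C steps up to 60 °C, normalised to pre-quench Cy3 and to control constructs.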
# [2] = folding enthalpy; higher = less favourable; fluorescence melt of hairpins on a sequencing array, two-state fit; details: sodium 0.088 M
# In short: as §1
Sequence,Tm [1] [°C],folding enthalpy [2] [kJ/mol]
GTAAACGAAAGTTTATAC ((((((....)))..))),37.1,-56.3
GTAAACGGAAACGTTTAC (((((((....))))))),57.8,-198
GTAAAGCGAAAGCTCTAC (((.(((....))).))),35,-60.7
GTAAATGGAAACATTTAC (((((((....))))))),51.3,-132
GTAACACCGAAAGGTTAC (((..(((....)))))),35.6,-61.8
GTAACAGCGAAAGCTTAC (((..(((....)))))),28.6,-45.4
GTAACCGAAAGGTGATAC ((((((....)))..))),30.7,-54
GTAACCGAAAGGTGCTAC ((((((....)))..))),39.1,-54.8
GTAACCGGAAACGGTTGC (.(((((....))))).),53.1,-133
GTAACGCGAAAGCGCTAC (((.(((....))).))),51.9,-82.1
GTAACGGAAACGTTAC ((((((....)))))),56.3,-168
GTAACGGGAAACCGCTAC (((.(((....))).))),39.9,-102
GTAACGGGAAACCGTTGC (.(((((....))))).),52,-88.6
GTAACGTCGAAAGACTAC (((..(((....)))))),28.7,-46.8
GTAACTGGAAACAGTTAC (((((((....))))))),56.1,-174
GTAAGAACGAAAGTTTAC (((..(((....)))))),24.3,-34.3
GTAAGAGGAAACTCTCAC ((.((((....)))).)),26.3,-61.9
GTAAGAGGAAACTCTTAC (((((((....))))))),51,-176
GTAAGCCCGAAAGGGTAC (((..(((....)))))),28.1,-44.1
GTAAGCCGAAAGGCCTAC (((.(((....))).))),39.4,-57.2
GTAAGCGAAAGCTTTTAC ((((((....)))..))),29.7,-49.6
GTAAGCGGAAACGCCTAC (((.(((....))).))),35.4,-66
GTAAGCGGAAACGTTTAC ((((.((....)).)))),43,-118

Sequence,Tm [1] [°C],folding enthalpy [2] [kJ/mol]
GTAAGGCGAAAGCCATAC (((.(((....))).))),44.8,-63.9
GTAAGGCGAAAGCCCTAC (((.(((....))).))),36,-56.4
GTAAGGGGAAACCTTTAC ((((.((....)).)))),33.9,-114
GTAAGGGGAAACTCTTAC (((((.(....).))))),37.6,-144
GTAATAGGAAACTATTGC (.(((((....))))).),34.2,-78.3
GTAATAGGAAACTGTTAC ((((.((....)).)))),36.4,-104
GTAATCACGAAAGTGTAC (((..(((....)))))),29.3,-45.4
GTAATCCCGAAAGGGTAC (((..(((....)))))),27.5,-46.4
GTAATCGAAAGATTCTAC ((((((....)))..))),28.8,-77.5
GTAATCGGAAACGATCAC ((.((((....)))).)),33.9,-105
GTAATGGAAACATTAC ((((((....)))))),46.7,-133
GTAATGGGAAACCATCAC ((.((((....)))).)),28.8,-74.2
GTAATTGGAAACAATCAC ((.((((....)))).)),27.4,-48.5
GTACACACGAAAGTGTAC (((..(((....)))))),46.5,-69.3
GTACACGAAAGTGAGTAC ((((((....)))..))),36.5,-65.2
GTACACGAAAGTGTATAC ((((((....)))..))),43.6,-50.6
GTACACGAAAGTGTGTAC ((((((....)))..))),46,-57.9
GTACACGGAAACATGTAC (((((.(....).))))),34.2,-119
GTACAGACGAAAGTCTAC (((..(((....)))))),29.8,-48.1
GTACAGCGAAAGCTATAC (((.(((....))).))),36.9,-75.3
GTACAGGGAAACCTGTGC (.(((((....))))).),49.8,-87.5
GTACATCCGAAAGGATAC (((..(((....)))))),29.6,-50.6
GTACATGCGAAAGCATAC (((..(((....)))))),28.7,-36.1

Sequence,Tm [1] [°C],folding enthalpy [2] [kJ/mol]
GTACATGGAAACATGCAC ((.((((....)))).)),39.2,-94.9
GTACCACGAAAGTGATAC (((.(((....))).))),43.7,-102
GTACCAGGAAACCGGTAC (((((.(....).))))),46.9,-149
GTACCAGGAAACTAGTAC ((((.((....)).)))),28.7,-63.8
GTACCCACGAAAGTGTAC (((..(((....)))))),26.2,-48.3
GTACCCGAAAGGGCTAC ((((((....))).))),40.2,-63.9
GTACCCGAAAGGGCTTAC ((((((....)))..))),27.1,-47
GTACCCGAAAGGGGTAC ((((((....))).))),59.2,-116
GTACCCGGAAACGGATAC (((.(((....))).))),42.2,-102
GTACCGAAAGGTAC (((((....))))),65.9,-113
GTACCGCGAAAGCGATAC (((.(((....))).))),48.5,-98.8
GTACCGCGAAAGCGCTAC (((.(((....))).))),35.9,-50.8
GTACCTCGAAAGAGATAC (((.(((....))).))),38.7,-118
GTACCTCGAAAGAGCTAC (((.(((....))).))),30.2,-46.4
GTACCTCGAAAGAGTAC (((.(((....)))))),42.5,-87
GTACGACGAAAGTCCTAC (((.(((....))).))),31.9,-55
GTACGAGCGAAAGCTTAC (((..(((....)))))),22.6,-34.3
GTACGAGGAAACTTGTGC (.((.((....)).)).),33,-70.4
GTACGCCGAAAGGCCTAC (((.(((....))).))),39.2,-45.6
GTACGCCGAAAGGCTTAC (((.(((....))).))),46.3,-89.8
GTACGCGAAAGCGGCTAC ((((((....)))..))),42.1,-43.4
GTACGCGAAAGCGGTAC ((((((....))).))),56.5,-69.5
